Results collected from several papers.
Target: MAP kinase-activated protein kinase 5 (MAPKAPK5, Homo sapiens, UniProt Q8IW41)
Sequence (Q8IW41 1-473, as in one of the studies): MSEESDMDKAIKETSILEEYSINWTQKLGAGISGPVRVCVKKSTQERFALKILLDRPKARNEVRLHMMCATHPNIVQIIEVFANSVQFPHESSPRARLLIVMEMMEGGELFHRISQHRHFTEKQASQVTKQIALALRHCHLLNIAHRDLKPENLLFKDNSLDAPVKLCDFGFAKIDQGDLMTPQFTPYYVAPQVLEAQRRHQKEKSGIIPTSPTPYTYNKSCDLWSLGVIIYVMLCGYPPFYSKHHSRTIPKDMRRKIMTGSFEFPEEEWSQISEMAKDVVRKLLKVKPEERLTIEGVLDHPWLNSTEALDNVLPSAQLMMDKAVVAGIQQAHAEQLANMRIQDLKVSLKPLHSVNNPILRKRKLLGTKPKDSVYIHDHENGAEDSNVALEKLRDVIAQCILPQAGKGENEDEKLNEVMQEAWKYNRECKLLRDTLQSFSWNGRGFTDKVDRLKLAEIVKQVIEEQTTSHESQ

O=C(c1ccc(Nc2nccc(-c3cc4ccccc4s3)n2)cc1)N1CCC(N2CCCC2)CC1  remaining binding (binding; competition with immobilised ligand; 1 µM): 96%
O=S(=O)(NC1CCC(c2cc(F)ccc2F)(S(=O)(=O)c2ccc(Cl)cc2)CC1)C(F)(F)F (stereo not shown)  remaining binding (cell-free assay; competition with immobilised ligand; 1 µM): 93%
Cc1cnn2ncc(-c3ccnc(N(C)C)n3)c2c1  remaining binding (binding; 1 µM): 77%
CSc1cccnc1N1CCN(Cc2nc3ccccc3[nH]2)CC1  remaining binding (cell-free assay; competition with immobilised ligand; 1 µM): 84%
FC(F)(F)Oc1cccc(-c2cnc3ccc(-c4ccncc4)nn23)c1  remaining binding (cell-free assay; competition with immobilised ligand; 5 µM): 71%
COc1cnc(Nc2cccc(S(N)(=O)=O)c2)nc1N1CCN(c2ccccc2)CC1  remaining binding (binding; competition with immobilised ligand; 1 µM): 96%
CN(C(=O)c1ccccc1)c1cc(N(C)c2ccc3c(c2)CCc2ccc(C(=O)NCCN4CCOCC4)cc2C3=O)ccc1F  remaining binding (cell-free assay; competition with immobilised ligand; 1 µM): 100%
c1cncc(-c2cccc(Nc3nccc(NC4CCCCC4)n3)c2)c1  remaining binding (binding; competition with immobilised ligand; 10 µM): 100%
O=C(c1ccc(Nc2ncc(Cl)c(-c3cc4ccccc4s3)n2)cc1)N1CCC(N2CCCC2)CC1  remaining binding (binding; competition with immobilised ligand; 1 µM): 80%
CC1CCCN1c1nccc(-c2cnn3ncccc23)n1 (stereo not shown)  remaining binding (binding; 1 µM): 100%
C[C@H](c1ccnc(Nc2nc3ccc(-c4cc(N(C)C)ncn4)cc3[nH]2)c1)N1CCN(C(=O)CC(F)(F)F)CC1  remaining binding (cell-free assay; competition with immobilised ligand; 0.1 µM): 86%
CN(CCCC(F)(F)F)c1nccc(-c2cnn3ncccc23)n1  remaining binding (binding; 1 µM): 100%
CCN1CCN(Cc2ccc(C(=O)Nc3ccc(C)c(Oc4ccc5c(c4)CC(=O)N5)c3)cc2C(F)(F)F)CC1  remaining binding (binding; competition with immobilised ligand; 1 µM): 100%
O=C(NCC1CCOCC1)c1n[nH]cc1NC(=O)c1c(F)cccc1F  remaining binding (binding; competition with immobilised ligand; 1 µM): 72%
c1cnn2ncc(-c3ccnc(N4CCC45COC5)n3)c2c1  remaining binding (binding; 1 µM): 74%
CCS(=O)(=O)c1cc2cc(C[C@](O)(CC(C)(C)c3ccc(F)cc3C(N)=O)C(F)(F)F)[nH]c2cn1  remaining binding (cell-free assay; competition with immobilised ligand; 1 µM): 93%
CNC(=O)[C@@H]1CC[C@@H](n2c(-c3ccc4cnccc4c3)nc3ccc(C(=O)NCc4cccc(C(N)=O)c4)cc32)C1  remaining binding (binding; competition with immobilised ligand; 1 µM): 100%
C[C@@H]1CCN(c2nccc(-c3cnn4ncccc34)n2)C1  remaining binding (binding; 1 µM): 69%
C[C@@H](c1ccc(-n2cnc3c(N)ncnc32)cc1)N1CCc2nn(C)c(Cc3ccccc3)c2C1=O  remaining binding (binding; competition with immobilised ligand; 0.1 µM): 76%
